CSN inh – inhibitors of human CSN-mediated cullin deneddylation | Q92905 | Purified CSN, SCF-Nedd8-OG deneddylation, fluorescence polarization | inhibition, % at 12.5 µM | hit rate 0.38% among 360,000 | AID 651999;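 active = pattern-corrected inhibition above about 35%, with an unprinted fluorescence ratio check between 0.5 and 1.5, limit read from the data, passing the limit was not always enough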;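 note: 0% = enzyme with substrate and 100% = substrate without enzyme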
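test system = HEK293T-derived human Csn5 enzyme | amount = 0.24 nM Csn5 enzyme, final concentration | medium = Tris/NaCl/DTT buffer, pH 7.5 | schedule = 90 min reaction at room temperature | signal = FP | evaluation = inhibition of Csn5 cleavage, % | compound dosing = single dose of 12.5 µM compound with 0.25% DMSO | probe or stimulus = 10 nM SCFSkp2-Nedd8OG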
CRFR2-BP ag – agonists of human CRF-binding protein/CRF-R2 receptor complex; hit rate 0.46% among 350,000; HEK293 CRF-R2/CRF-BP, calcium dye fluorescence (FLIPR); percent of saturating CRF peptide response; activation, % at 13.2 µM; AID 588473;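 active = activation of at least 50%, plus an integration ratio under a set limit after plate pattern correction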;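 note: plate controls were neutral control wells without compound for no effect and CRF at EC100 for full effect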
CRFR2-BP antag – blocks CRF-induced signaling of the CRF-BP/CRF-R2 complex | inhibition, % at 11.8 µM | AID 588475 | HEK293 CRF-R2/CRF-BP, CRF-induced calcium fluorescence | hit rate 0.59% among 350,000;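 active = inhibition of the ligand-induced calcium signal above about 50% at the single tested concentration, limit read from the data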
Rpn11 block – Rpn11 (human) deubiquitinase inhibition | calls only at 20 µM | human 26S proteasome, Ub4-pepOG fluorescence polarization; 20S core pre-blocked with epoxomicin | hit rate 0.59% among 360,000 | AID 588493 | O00487;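 active = inhibition at 20 µM, scaled to each plate's controls, above about 33%, limit read from the data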
Target sequence (O00487 whole entry, looked up): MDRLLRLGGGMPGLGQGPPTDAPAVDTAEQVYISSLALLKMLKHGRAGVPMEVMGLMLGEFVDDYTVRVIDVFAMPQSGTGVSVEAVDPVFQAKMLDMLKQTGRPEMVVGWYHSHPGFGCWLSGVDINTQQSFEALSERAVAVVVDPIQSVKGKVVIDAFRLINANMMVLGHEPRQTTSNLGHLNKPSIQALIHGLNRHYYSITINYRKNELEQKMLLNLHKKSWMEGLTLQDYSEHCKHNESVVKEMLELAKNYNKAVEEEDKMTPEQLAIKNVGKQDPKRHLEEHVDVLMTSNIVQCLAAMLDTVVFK
TPT1 inh – blocks Candida albicans tRNA 2'-phosphotransferase; inhibition, % at 5 µM; hit rate 0.81% among 300,000; recombinant caTPT1, FP RNA substrate dephosphorylation;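 active = inhibition above the mean of all tested compounds plus 3 SD, set per screening campaign, cut at about 24% in these data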;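 note: plate controls were DMSO alone for no effect and ferristatin control at 100 nM for full effect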
HNF4A DNA FP – change in binding of human HNF4 alpha to DNA | P41235 | HNF4a-FITC DNA binding, fluorescence polarization, 1 h | activity change, % at 10 µM | hit rate 0.3% among 360,000; in the data active = activity change above about 30%, passing the limit was not always enough
HNF4a DNA conf – change in binding of human HNF4 alpha to DNA, retest. shares compounds with HNF4A DNA FP. HNF4A-FITC DNA binding, fluorescence polarization, 1 h. activity change, % at 12.5 µM. hit rate 99% among 210; call rule not given here
An asterisk follows results filed as active; i = inactive; / = no result given. An excerpt weighted towards active compounds, which were near 2.3% of everything screened.

SMILES	CSN inh	CRFR2-BP ag	CRFR2-BP antag	Rpn11 block	TPT1 inh	HNF4A DNA FP	HNF4a DNA conf
C#CCNC(=O)c1cc(-c2ccccc2)sc1N	22.4	/	/	/	/	67.1*	79.8*
O=C(Nc1nccs1)c1cc(-c2ccccn2)nc2c(Cl)cccc12	26.4	-0.9	0.5	i	-1.2	72.5*	45.4*
CC(=O)c1ccc(NC(=O)CN2CCN(c3ccccc3)CC2)cc1	2.1	1.0	46.4	i	0.7	1.9	/
COc1ccc(N2CCN(Cc3cc(=O)c(OCC(=O)NC4CCCC4)co3)CC2)cc1	4.5	0.6	-2.7	i	-1.2	-0.2	/
O=C(CSc1nc(-c2ccccc2)nc2c1Cc1ccccc1O2)Nc1ccccc1	/	/	/	/	-1.0	/	/
Cc1cc(=O)oc2cc(NC(=O)c3cccc(F)c3)ccc12	41.8*	-0.2	-10.7	i	2.6	41.2*	34.8*

Compound activity as filed in PubChem.
